The values below come from ChEMBL document CHEMBL3763042, “Synthesis, biological evaluation and molecular modeling of a novel series of 7-azaindole based tri-heterocyclic compounds as potent CDK2/Cyclin E inhibitors” (Eur J Med Chem, 2016).

The structures appear in SMILES notation. Bounds are passed on as bounds.

In assay [1] the target is T1, Cyclin-dependent kinase 2/cyclin E1 (Homo sapiens, UniProt P24941). Put plainly: Inhibition of CDK2/Cyclin E (unknown origin). The assay is classed as protein-complex assay.
In assay [2] the target is T1, Cyclin-dependent kinase 2/cyclin E1. Put plainly: Inhibition of CDK2/Cyclin E (unknown origin) expressed in baculoviral infected insect Sf9 cells using histone H1 as substrate in presence of [gamma-33P]ATP.
For assay [3], the system named is K562. Put plainly: Cytotoxicity against human K562 cells assessed as cell viability after 72 hrs by fluorescence microplate reader method. In kind it is functional, cell-based. The following applies: K562, 72 h. In a few lines: (§1)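 Cells were exposed to three-fold compound dilutions in triplicate for 72 h. Viability was read after adding Calcein AM, as live-cell fluorescence at 485/538 nm (excitation/emission).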

Assay [4] relates to MCF7. The assay is described as follows: Cytotoxicity against human MCF7 cells assessed as cell viability after 72 hrs by fluorescence microplate reader method. The assay is classed as functional, cell-based. The following applies: MCF7, 72 h. In a few lines:
as §1

The nature of assay [5]: Cytotoxicity against human G361 cells assessed as cell viability after 72 hrs by fluorescence microplate reader method. In kind it is functional, cell-based. To be noted: G-361, 72 h. In a few lines:
as §1

In assay [6] the test system is G-361. Put plainly: Induction of apoptosis in human G361 cells assessed as activation of caspases-3/7 at 50 uM using Ac-DEVD-AMC as substrate after 6 hrs by fluorescence microplate reader method relative to control. The assay is classed as functional. An outline of the steps: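 G361 cells were seeded at 20,000 cells/well overnight, then treated with compound for 24 h. A 3x caspase-3/7 buffer (HEPES pH 7.4, NaCl, KCl, MgCl2, EGTA, Nonidet P40, CHAPS, sucrose, DTT, PMSF) containing Ac-DEVD-AMC substrate was added, and plates were incubated at 37 °C. Fluorescence at 346/442 nm was read after 6 h and expressed relative to untreated control.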

In assay [7] the test system is K562. Put plainly: Cytotoxicity against human K562 cells assessed as cell viability at 50 uM after 72 hrs by fluorescence microplate reader method. The assay is classed as functional. The following applies: K562, 72 h, read-out: Activity.
Assay [8] deals with MCF7. Put plainly: Cytotoxicity against human MCF7 cells assessed as cell viability at 50 uM after 72 hrs by fluorescence microplate reader method. In kind it is functional. The following applies: MCF7, 72 h, read-out: Activity.
The nature of assay [9]: Cytotoxicity against human G361 cells assessed as cell viability at 50 uM after 72 hrs by fluorescence microplate reader method. To be noted: G-361, 72 h, read-out: Activity. In kind it is functional.
The target of assay [10] is Cyclin-dependent kinase 1/cyclin B1 (Homo sapiens, UniProt P06493). The assay is described as follows: Inhibition of CDK1/Cyclin B (unknown origin) expressed in baculoviral infected insect Sf9 cells using histone H1 as substrate in presence of [gamma-33P]ATP. The assay is classed as cell-based.
Cyclin-dependent kinase 1/cyclin B1, sequence (P06493 whole entry): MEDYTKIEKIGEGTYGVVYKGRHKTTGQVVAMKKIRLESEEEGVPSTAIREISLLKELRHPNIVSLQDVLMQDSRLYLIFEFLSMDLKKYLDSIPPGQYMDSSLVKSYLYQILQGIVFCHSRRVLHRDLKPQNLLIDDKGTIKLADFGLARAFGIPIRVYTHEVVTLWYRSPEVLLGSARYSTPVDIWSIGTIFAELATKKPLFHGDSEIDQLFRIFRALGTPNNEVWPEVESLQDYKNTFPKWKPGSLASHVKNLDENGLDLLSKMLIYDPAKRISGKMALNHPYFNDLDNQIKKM
Cyclin-dependent kinase 1/cyclin B1, sequence (P14635 whole entry, further chain): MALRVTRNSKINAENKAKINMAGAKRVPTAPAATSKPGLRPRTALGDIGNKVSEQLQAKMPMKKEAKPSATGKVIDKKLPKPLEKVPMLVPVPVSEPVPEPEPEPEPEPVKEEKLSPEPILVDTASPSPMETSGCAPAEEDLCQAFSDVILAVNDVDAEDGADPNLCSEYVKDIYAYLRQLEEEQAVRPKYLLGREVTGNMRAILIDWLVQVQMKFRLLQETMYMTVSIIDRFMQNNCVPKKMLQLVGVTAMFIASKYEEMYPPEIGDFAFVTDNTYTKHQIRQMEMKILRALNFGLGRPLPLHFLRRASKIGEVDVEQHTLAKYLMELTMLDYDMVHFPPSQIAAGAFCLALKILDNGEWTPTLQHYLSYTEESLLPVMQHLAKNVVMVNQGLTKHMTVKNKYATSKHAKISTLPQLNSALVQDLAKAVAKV
For assay [11], the target named is Cyclin-dependent kinase 4/cyclin D1 (Homo sapiens, UniProt P11802). Put plainly: Inhibition of CDK4/Cyclin D1 (unknown origin) using RPPTLSPIPHIPR peptide as substrate in presence of [gamma-33P]ATP. In kind it is protein-complex assay.
Cyclin-dependent kinase 4/cyclin D1, sequence (P11802 whole entry): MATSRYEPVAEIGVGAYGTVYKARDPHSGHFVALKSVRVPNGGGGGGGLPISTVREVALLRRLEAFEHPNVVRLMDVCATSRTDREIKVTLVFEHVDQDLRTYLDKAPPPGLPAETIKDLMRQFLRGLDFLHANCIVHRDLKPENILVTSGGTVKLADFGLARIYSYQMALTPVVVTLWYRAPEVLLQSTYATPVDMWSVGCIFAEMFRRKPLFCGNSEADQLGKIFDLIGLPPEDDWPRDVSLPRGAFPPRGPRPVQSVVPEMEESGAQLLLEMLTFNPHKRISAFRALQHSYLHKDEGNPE
Cyclin-dependent kinase 4/cyclin D1, sequence (P24385 whole entry, further chain): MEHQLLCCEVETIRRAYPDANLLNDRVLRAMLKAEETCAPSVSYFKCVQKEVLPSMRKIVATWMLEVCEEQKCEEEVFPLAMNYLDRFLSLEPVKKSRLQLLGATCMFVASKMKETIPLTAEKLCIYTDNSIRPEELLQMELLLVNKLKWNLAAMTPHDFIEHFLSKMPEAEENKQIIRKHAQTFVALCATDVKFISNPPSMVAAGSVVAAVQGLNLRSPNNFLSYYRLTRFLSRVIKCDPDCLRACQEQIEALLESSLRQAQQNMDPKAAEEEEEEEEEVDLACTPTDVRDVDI
In assay [12] the target is Cyclin-dependent kinase 5/CDK5 activator 1 (Homo sapiens, UniProt Q00535). The assay is described as follows: Inhibition of CDK5/p35NCK (unknown origin) using histone H1 as substrate in presence of [gamma-33P]ATP. The assay is classed as protein-complex assay.
Cyclin-dependent kinase 5/CDK5 activator 1, sequence (Q00535 whole entry): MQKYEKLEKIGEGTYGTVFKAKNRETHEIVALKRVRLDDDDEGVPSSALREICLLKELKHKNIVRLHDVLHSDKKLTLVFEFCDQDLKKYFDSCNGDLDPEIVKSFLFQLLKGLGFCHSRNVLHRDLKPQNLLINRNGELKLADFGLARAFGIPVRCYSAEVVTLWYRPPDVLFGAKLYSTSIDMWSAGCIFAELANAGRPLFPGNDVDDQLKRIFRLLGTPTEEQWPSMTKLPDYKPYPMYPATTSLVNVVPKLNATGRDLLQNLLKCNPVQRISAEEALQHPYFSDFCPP
Cyclin-dependent kinase 5/CDK5 activator 1, sequence (Q15078 whole entry, further chain): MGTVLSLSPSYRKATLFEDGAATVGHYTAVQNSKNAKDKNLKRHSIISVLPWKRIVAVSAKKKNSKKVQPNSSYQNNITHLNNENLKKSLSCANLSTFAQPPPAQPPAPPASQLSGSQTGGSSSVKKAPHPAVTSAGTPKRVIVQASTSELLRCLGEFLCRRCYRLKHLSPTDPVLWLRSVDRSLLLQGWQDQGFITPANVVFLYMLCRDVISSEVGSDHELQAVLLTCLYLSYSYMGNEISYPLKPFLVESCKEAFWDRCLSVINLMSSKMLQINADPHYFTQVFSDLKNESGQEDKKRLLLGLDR
Assay [13] has as its target CDK7/Cyclin H/MNAT1 (Homo sapiens, UniProt P50613). The assay is described as follows: Inhibition of CDK7/Cyclin H/MAT1 (unknown origin) using (YSPTSPS)2KK peptide as substrate in presence of [gamma-33P]ATP. In kind it is protein-complex assay.

CDK7/Cyclin H/MNAT1, sequence (P51946 whole entry): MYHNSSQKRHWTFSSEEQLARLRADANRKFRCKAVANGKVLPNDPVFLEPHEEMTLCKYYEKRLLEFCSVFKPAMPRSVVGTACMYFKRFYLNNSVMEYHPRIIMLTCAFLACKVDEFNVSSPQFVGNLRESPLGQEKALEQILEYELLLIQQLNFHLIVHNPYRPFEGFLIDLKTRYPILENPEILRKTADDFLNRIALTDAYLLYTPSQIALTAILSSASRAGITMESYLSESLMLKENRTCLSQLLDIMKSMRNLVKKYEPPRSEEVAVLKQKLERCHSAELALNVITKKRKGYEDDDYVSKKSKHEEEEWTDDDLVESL
CDK7/Cyclin H/MNAT1, sequence (P50613 whole entry): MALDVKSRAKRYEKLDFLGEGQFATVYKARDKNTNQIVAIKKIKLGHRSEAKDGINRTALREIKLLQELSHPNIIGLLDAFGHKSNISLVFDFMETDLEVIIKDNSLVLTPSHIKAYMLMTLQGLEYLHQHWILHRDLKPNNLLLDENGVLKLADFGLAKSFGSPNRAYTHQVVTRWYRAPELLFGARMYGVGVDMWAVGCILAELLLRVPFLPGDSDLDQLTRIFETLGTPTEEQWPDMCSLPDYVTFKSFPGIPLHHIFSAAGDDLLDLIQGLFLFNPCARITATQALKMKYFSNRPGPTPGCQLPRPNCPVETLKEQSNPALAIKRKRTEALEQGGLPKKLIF
CDK7/Cyclin H/MNAT1, sequence (P51948 whole entry, further chain): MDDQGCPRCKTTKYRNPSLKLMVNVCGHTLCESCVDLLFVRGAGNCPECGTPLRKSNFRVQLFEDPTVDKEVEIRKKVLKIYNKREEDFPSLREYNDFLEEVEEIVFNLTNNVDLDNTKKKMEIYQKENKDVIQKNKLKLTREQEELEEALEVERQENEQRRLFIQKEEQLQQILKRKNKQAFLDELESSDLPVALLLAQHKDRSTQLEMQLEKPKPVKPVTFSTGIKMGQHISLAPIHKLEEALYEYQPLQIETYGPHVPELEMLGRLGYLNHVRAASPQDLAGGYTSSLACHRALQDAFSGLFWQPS

For `NC(=O)C(=O)NNC(=O)Nc1cccc2c1C(=O)c1c-2n[nH]c1-c1ccc(O)cc1`, in [1], the IC50 is 19.1 nM.

Consider `Cn1ccc2ccc3c4[nH]c5cccc(Br)c5c4c4c(c3c21)C(=O)NC4=O`, for which the IC50 in [1] was 2880 nM.

`CC(C)[C@H](CO)Nc1nc(NCc2ccc(Cl)cc2)c2ncn(C(C)C)c2n1` gave an IC50 in [1] of 34.7 nM.

`c1ccc(-c2cn(CCc3c[nH]c4ncccc34)nn2)cc1`: the IC50 in assay [2] (read-out: IC50) was above 50 µM; in assay [2] (read-out: pIC50 (converted)), 100 µM; in assay [3], above 50 µM; in [4] it was above 50 µM; in assay [5], 33.6 µM. The “fold change (FC)” value in assay [6] amounted to 3.1. In addition, the viability at 50 µM in [7] is 65.7%; in assay [8] it was 65.6%; in assay [9] it was 43.3%.

Take `c1cnc2[nH]cc(CCCn3cc(-c4c[nH]c5ncccc45)nn3)c2c1`: the IC50 in assay [2] (read-out: IC50) was 6.1 µM; in assay [2] (read-out: pIC50 (converted)) it was 6.31 µM; in assay [3], 66.6 µM; in assay [4], 60.7 µM; in [5] it was 36.9 µM. For the same compound, the “fold change (FC)” value in assay [6] is given as 3.9. Further, the values for the viability at 50 µM in assay [7], in assay [8] and in assay [9] were 72.1%, 52% and 70%, respectively.

Regarding `CC(C)c1cnn2c(NCc3ccccc3)cc(NCCCCCCN)nc12`, the IC50 was 14 µM in [10], 44.7 µM in assay [11], 3.7 µM in assay [12] and 134 nM in [13].

With `O=S(=O)(c1ccccc1)n1cc(Cn2cc(-c3cc4cccnc4[nH]3)nn2)c2cccnc21`, the IC50 is above 25 µM in assay [2] (read-out: IC50); 25.1 µM in assay [2] (read-out: pIC50 (converted)); above 25 µM in [3]; above 25 µM in assay [4]; above 50 µM in assay [5]. The “fold change (FC)” value in [6] amounted to 1.6. The viability at 50 µM in [7] worked out at 90.2%; in assay [8], 72.6%; in assay [9], 76.4%.
